Experimental data taken from ChEMBL document CHEMBL1833842, “1,3-Dihydro-2H-indol-2-ones derivatives: design, synthesis, in vitro antibacterial, antifungal and antitubercular study” (2011).
Values after ≈ are worked out from the molar mass of the structure shown.

What was measured:
Aspergillus clavatus = experiment: Antifungal activity against 10^8 CFU/mL Aspergillus clavatus MTCC 1323 by broth microdilution method; format: functional
In short: (§1)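 Fungal MTCC cultures came from IMTECH Chandigarh. Mueller-Hinton broth served as growth and dilution medium, with DMSO as diluent. Inoculum was set to 10⁸ CFU/mL by turbidity. Serial dilutions from a 2000 stock gave a primary screen at 500, 250 and 125, followed by a secondary dilution series for actives. MIC was the lowest concentration inhibiting growth.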

Aspergillus niger = experiment: Antifungal activity against 10^8 CFU/mL Aspergillus niger MTCC 282 by broth microdilution method; format: functional; in short: as §1
Candida albicans = experiment: Antifungal activity against 10^8 CFU/mL Candida albicans MTCC 227 by broth microdilution method; format: functional; in short: as §1
Bacillus subtilis = experiment: Antibacterial activity against 10^8 CFU/mL Bacillus subtilis MTCC 441 by broth microdilution method; format: functional
In short: (§2)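 MTCC bacterial strains from IMTECH Chandigarh were grown in Mueller-Hinton broth, which was also used to dilute the compounds. Inoculum was turbidity-adjusted to 10⁸ CFU/mL, and DMSO served as diluent. Compounds from a 2000 stock were screened first at 500, 250 and 125; actives were retested in a second dilution series. Tubes were incubated overnight at 37 °C, and MIC was the lowest concentration with no visible growth. Clear tubes were subcultured overnight at 37 °C to tell bacteriostatic from bactericidal.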

Streptococcus pyogenes = experiment: Antibacterial activity against 10^8 CFU/mL Streptococcus pyogenes MTCC 442 by broth microdilution method; format: functional; in short: as §2
Staphylococcus aureus = experiment: Antibacterial activity against 10^8 CFU/mL Staphylococcus aureus MTCC 96 by broth microdilution method; format: functional; in short: as §2
Salmonella typhi = experiment: Antibacterial activity against 10^8 CFU/mL Salmonella typhi MTCC 98 by broth microdilution method; format: functional, Salmonella enterica subsp. enterica serovar Typhi; conditions: Salmonella enterica
In short: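 Broth microdilution in Mueller-Hinton broth with MTCC strains, inoculum adjusted by turbidity to 10⁸ CFU/mL. Compounds were diluted from DMSO. Primary screen used 500, 250 and 125 concentrations, and actives were serially diluted further. Tubes were incubated overnight at 37 °C. MIC was the lowest concentration with no visible growth. Clear tubes were subcultured overnight at 37 °C to judge bacteriostatic versus bactericidal.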

Klebsiella pneumoniae = experiment: Antibacterial activity against 10^8 CFU/mL Klebsiella pneumoniae MTCC 109 by broth microdilution method; format: functional; in short: as §2
Escherichia coli = experiment: Antibacterial activity against 10^8 CFU/mL Escherichia coli MTCC 443 by broth microdilution method; format: functional; in short: as §2
Pseudomonas aeruginosa = experiment: Antibacterial activity against 10^8 CFU/mL Pseudomonas aeruginosa MTCC 1688 by broth microdilution method; format: functional; in short: as §2
[1] = test system: Mycobacterium tuberculosis; experiment: Antituberculosis activity against 5 x 10^4 inoculum per tube Mycobacterium tuberculosis H37Rv after 24 hrs by Lowenstein-Jensen method; format: functional
In short: (§3)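 Conventional Lowenstein-Jensen method. Compound dilutions were made from a DMSO stock and added to liquid L-J medium, which was sterilized by inspissation. Tubes were incubated 24 h at 37 °C, then streaked with H37Rv (5 × 10⁴ bacilli per tube) harvested into 0.85% saline. Growth was checked at 12, 22 and 28 days at 37 °C against medium-only controls. MIC was the concentration giving no colonies or <20 colonies.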

[2] = test system: Mycobacterium tuberculosis; experiment: Antituberculosis activity against 5 x 10^4 bacilli per tube Mycobacterium tuberculosis H37Rv assessed as growth inhibition at 50 ug/mL incubated for 24 hrs measured after 28 days; format: functional; conditions: read-out: GI; in short: as §3
[3] = test system: Mycobacterium tuberculosis; experiment: Antituberculosis activity against 5 x 10^4 bacilli per tube Mycobacterium tuberculosis H37Rv assessed as growth inhibition at 100 ug/mL incubated for 24 hrs measured after 28 days; format: functional; conditions: read-out: GI; in short: as §3
[4] = test system: Mycobacterium tuberculosis; experiment: Antituberculosis activity against 5 x 10^4 bacilli per tube Mycobacterium tuberculosis H37Rv assessed as growth inhibition at 25 ug/mL incubated for 24 hrs measured after 28 days; format: functional; conditions: read-out: GI; in short: as §3
[5] = test system: Mycobacterium tuberculosis; experiment: Antituberculosis activity against 5 x 10^4 bacilli per tube Mycobacterium tuberculosis H37Rv assessed as growth inhibition at 62.5 ug/mL incubated for 24 hrs measured after 28 days; format: functional; conditions: read-out: GI; in short: as §3
[6] = test system: Mycobacterium tuberculosis; experiment: Antituberculosis activity against 5 x 10^4 bacilli per tube Mycobacterium tuberculosis H37Rv assessed as growth inhibition at 1000 ug/mL incubated for 24 hrs measured after 28 days; format: functional; conditions: read-out: GI; in short: as §3

Compound | MIC (Aspergillus clavatus) | MIC (Aspergillus niger) | MIC (Candida albicans) | MIC99 (Bacillus subtilis) | MIC99 (Streptococcus pyogenes) | MIC99 (Staphylococcus aureus) | MIC99 (Salmonella typhi) | MIC99 (Klebsiella pneumoniae) | MIC99 (Escherichia coli) | MIC99 (Pseudomonas aeruginosa) | MIC [1] | inhibition of growth at 50 µg/mL [2] | inhibition of growth at 100 µg/mL [3] | inhibition of growth at 25 µg/mL [4] | inhibition of growth at 62.5 µg/mL [5] | inhibition of growth at 1000 µg/mL [6]
COC1=CC(=O)C[C@@H](C)[C@]12Oc1c(Cl)c(OC)cc(OC)c1C2=O [GRISEOFULVIN] | 100 µg/mL (≈ 283 µM) | 100 µg/mL (≈ 283 µM) | 500 µg/mL (≈ 1420 µM) |  |  |  |  |  |  |  |  |  |  |  |  | 
O=C(O)c1cn(C2CC2)c2cc(N3CCNCC3)c(F)cc2c1=O [CIPROFLOXACIN] |  |  |  | 50 µg/mL (≈ 151 µM) | 50 µg/mL (≈ 151 µM) | 50 µg/mL (≈ 151 µM) | 25 µg/mL (≈ 75.4 µM) | 25 µg/mL (≈ 75.4 µM) | 25 µg/mL (≈ 75.4 µM) | 25 µg/mL (≈ 75.4 µM) |  |  |  |  |  | 
CC1=C(c2nnc(/N=C3\C(=O)Nc4ccc(F)cc43)s2)C(c2ccccc2)NC(=O)N1 (stereo unspecified) | 200 µg/mL (≈ 460 µM) | 100 µg/mL (≈ 230 µM) | 100 µg/mL (≈ 230 µM) | 100 µg/mL (≈ 230 µM) | 100 µg/mL (≈ 230 µM) | 62.5 µg/mL (≈ 144 µM) | 100 µg/mL (≈ 230 µM) | 100 µg/mL (≈ 230 µM) | 100 µg/mL (≈ 230 µM) | 62.5 µg/mL (≈ 144 µM) | 50 µg/mL (≈ 115 µM) | 99% |  |  |  | 
CC1=C(c2nnc(/N=C3\C(=O)Nc4ccc(Cl)cc43)s2)C(c2ccccc2)NC(=O)N1 (stereo unspecified) | 500 µg/mL (≈ 1110 µM) | 500 µg/mL (≈ 1110 µM) | > 1000 µg/mL | 200 µg/mL (≈ 444 µM) | 200 µg/mL (≈ 444 µM) | 200 µg/mL (≈ 444 µM) | 200 µg/mL (≈ 444 µM) | 200 µg/mL (≈ 444 µM) | 100 µg/mL (≈ 222 µM) | 200 µg/mL (≈ 444 µM) | 100 µg/mL (≈ 222 µM) |  | 98% |  |  | 
CC1=C(c2nnc(/N=C3\C(=O)Nc4ccc(F)cc43)s2)C(c2ccccc2)NC(=S)N1 (stereo unspecified) | 100 µg/mL (≈ 222 µM) | 100 µg/mL (≈ 222 µM) | 100 µg/mL (≈ 222 µM) | 100 µg/mL (≈ 222 µM) | 100 µg/mL (≈ 222 µM) | 62.5 µg/mL (≈ 139 µM) | 100 µg/mL (≈ 222 µM) | 100 µg/mL (≈ 222 µM) | 62.5 µg/mL (≈ 139 µM) | 62.5 µg/mL (≈ 139 µM) | 25 µg/mL (≈ 55.5 µM) |  |  | 99% |  | 
CC1(C)S[C@@H]2[C@H](NC(=O)[C@H](N)c3ccccc3)C(=O)N2[C@H]1C(=O)O [AMPICILLIN] |  |  |  | 100 µg/mL (≈ 286 µM) | 100 µg/mL (≈ 286 µM) | 250 µg/mL (≈ 715 µM) | 100 µg/mL (≈ 286 µM) | 100 µg/mL (≈ 286 µM) | 100 µg/mL (≈ 286 µM) | 100 µg/mL (≈ 286 µM) |  |  |  |  |  | 
CC1=C(c2nnc(/N=C3\C(=O)Nc4ccc([N+](=O)[O-])cc43)s2)C(c2ccccc2)NC(=S)N1 (stereo unspecified) | 250 µg/mL (≈ 524 µM) | 100 µg/mL (≈ 209 µM) | 250 µg/mL (≈ 524 µM) | 100 µg/mL (≈ 209 µM) | 200 µg/mL (≈ 419 µM) | 100 µg/mL (≈ 209 µM) | 100 µg/mL (≈ 209 µM) | 100 µg/mL (≈ 209 µM) | 62.5 µg/mL (≈ 131 µM) | 100 µg/mL (≈ 209 µM) | 62.5 µg/mL (≈ 131 µM) |  |  |  | 99% | 
CC1=C(c2nnc(/N=C3\C(=O)Nc4ccc(Cl)cc43)s2)C(c2ccccc2)NC(=S)N1 (stereo unspecified) | 500 µg/mL (≈ 1070 µM) | 500 µg/mL (≈ 1070 µM) | 500 µg/mL (≈ 1070 µM) | 100 µg/mL (≈ 214 µM) | 200 µg/mL (≈ 428 µM) | 200 µg/mL (≈ 428 µM) | 200 µg/mL (≈ 428 µM) | 200 µg/mL (≈ 428 µM) | 200 µg/mL (≈ 428 µM) | 100 µg/mL (≈ 214 µM) | 62.5 µg/mL (≈ 134 µM) |  |  |  | 99% | 
CC1=C(c2nnc(/N=C3\C(=O)Nc4ccc([N+](=O)[O-])cc43)s2)C(c2ccccc2)NC(=O)N1 (stereo unspecified) | 500 µg/mL (≈ 1080 µM) | 250 µg/mL (≈ 542 µM) | 250 µg/mL (≈ 542 µM) | 200 µg/mL (≈ 433 µM) | 250 µg/mL (≈ 542 µM) | 200 µg/mL (≈ 433 µM) | 200 µg/mL (≈ 433 µM) | 200 µg/mL (≈ 433 µM) | 62.5 µg/mL (≈ 135 µM) | 100 µg/mL (≈ 217 µM) | 62.5 µg/mL (≈ 135 µM) |  |  |  | 99% | 
CC1=C(c2nnc(/N=C3\C(=O)Nc4ccccc43)s2)C(c2ccccc2)NC(=O)N1 (stereo unspecified) | 250 µg/mL (≈ 600 µM) | 250 µg/mL (≈ 600 µM) | 250 µg/mL (≈ 600 µM) | 500 µg/mL (≈ 1200 µM) | 500 µg/mL (≈ 1200 µM) | 500 µg/mL (≈ 1200 µM) | 250 µg/mL (≈ 600 µM) | 250 µg/mL (≈ 600 µM) | 500 µg/mL (≈ 1200 µM) | 250 µg/mL (≈ 600 µM) | 1000 µg/mL (≈ 2400 µM) |  |  |  |  | 98%
